From ChEMBL document CHEMBL3779865, “Discovery of Benzo[cd]indol-2(1H)-ones as Potent and Specific BET Bromodomain Inhibitors: Structure-Based Virtual Screening, Optimization, and Biological Evaluation” (J Med Chem, 2016)

Key:
[1] = target: Histone acetyltransferase p300 (Homo sapiens) (UniProt Q09472); test: Binding affinity to human His6-tagged EP300 (A1040 to G1161 residues) expressed in Escherichia coli BL21(DE3) cells at 200 uM incubated for 30 mins by SYPRO orange staining based fluorescence thermal shift assay
How it was run: (§1)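 His6-tagged bromodomain constructs expressed in E. coli BL21(DE3) (grown at 25 °C to OD600 ~1.0, induced with 0.1 mM IPTG at 16 °C for 16 h). Purified by Ni affinity then gel filtration. Final 10 μM protein and 200 μM compound in 10 mM HEPES pH 7.5, 150 mM NaCl, DMSO ≤1%. SYPRO Orange 1:1000, 30 min on ice. Melt 30–75 °C at 0.3 °C/min. Triplicates. Tm from Boltzmann fit; ΔTm = Tm with minus without compound.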

MV4-11 [2] = test: Antiproliferative activity against human MV4-11 cells after 72 hrs by CCK8 assay; type: functional, cell-based; details: Homo sapiens, MV4-11, 72 h; read-out: IC50
[3] = target: T1, Bromodomain-containing protein 9 (Homo sapiens) (UniProt Q9H8M2); test: Binding affinity to human His6-tagged BRD9 (L14 to Q134 residues) expressed in Escherichia coli BL21(DE3) cells at 200 uM incubated for 30 mins by SYPRO orange staining based fluorescence thermal shift assay; how it was run: as §1
T1 sequence (whole entry): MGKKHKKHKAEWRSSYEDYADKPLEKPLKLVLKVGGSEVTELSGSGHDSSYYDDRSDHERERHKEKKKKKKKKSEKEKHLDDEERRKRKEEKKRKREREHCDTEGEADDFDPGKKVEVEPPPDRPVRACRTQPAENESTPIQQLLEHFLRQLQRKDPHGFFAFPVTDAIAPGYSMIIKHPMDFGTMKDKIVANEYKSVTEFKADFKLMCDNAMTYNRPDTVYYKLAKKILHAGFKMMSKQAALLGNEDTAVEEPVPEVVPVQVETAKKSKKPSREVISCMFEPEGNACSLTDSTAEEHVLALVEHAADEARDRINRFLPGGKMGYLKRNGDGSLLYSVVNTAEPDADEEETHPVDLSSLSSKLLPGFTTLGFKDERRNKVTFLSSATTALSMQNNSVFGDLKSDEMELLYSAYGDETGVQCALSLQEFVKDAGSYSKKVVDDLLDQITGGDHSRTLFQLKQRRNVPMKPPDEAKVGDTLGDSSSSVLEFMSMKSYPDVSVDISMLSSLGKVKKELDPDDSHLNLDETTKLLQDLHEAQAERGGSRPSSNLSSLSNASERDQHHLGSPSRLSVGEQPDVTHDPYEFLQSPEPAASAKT

[4] = target: Bromodomain-containing protein 2 (Homo sapiens) (UniProt P25440); test: Binding affinity to human His6-tagged BRD2 bromodomain 1 (K77 to N194 residues) expressed in Escherichia coli BL21(DE3) cells at 200 uM incubated for 30 mins by SYPRO orange staining based fluorescence thermal shift assay; how it was run: as §1
Chain of Bromodomain-containing protein 2 (Homo sapiens) (P25440 whole entry, looked up, the tested form may be a part): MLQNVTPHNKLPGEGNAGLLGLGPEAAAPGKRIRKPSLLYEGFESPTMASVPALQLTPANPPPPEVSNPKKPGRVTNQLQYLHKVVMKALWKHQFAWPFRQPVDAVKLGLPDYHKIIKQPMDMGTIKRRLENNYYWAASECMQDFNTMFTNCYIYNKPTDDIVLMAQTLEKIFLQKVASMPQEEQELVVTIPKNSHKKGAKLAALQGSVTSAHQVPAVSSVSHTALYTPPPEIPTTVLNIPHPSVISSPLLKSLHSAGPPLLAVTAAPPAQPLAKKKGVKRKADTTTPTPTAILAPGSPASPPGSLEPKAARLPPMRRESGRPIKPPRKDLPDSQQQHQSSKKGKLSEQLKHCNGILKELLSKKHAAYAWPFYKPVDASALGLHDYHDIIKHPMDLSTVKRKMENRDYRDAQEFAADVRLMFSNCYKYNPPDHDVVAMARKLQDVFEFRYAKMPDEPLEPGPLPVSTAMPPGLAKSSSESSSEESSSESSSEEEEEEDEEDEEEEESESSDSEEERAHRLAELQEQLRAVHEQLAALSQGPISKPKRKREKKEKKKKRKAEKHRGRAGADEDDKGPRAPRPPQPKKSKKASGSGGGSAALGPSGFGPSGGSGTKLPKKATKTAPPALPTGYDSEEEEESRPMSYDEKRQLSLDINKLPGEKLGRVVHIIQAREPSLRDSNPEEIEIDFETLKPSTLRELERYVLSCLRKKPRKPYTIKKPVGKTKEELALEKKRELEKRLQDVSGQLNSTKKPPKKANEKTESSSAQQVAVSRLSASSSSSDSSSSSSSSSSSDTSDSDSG

[5] = target: Histone-lysine N-methyltransferase ASH1L (Homo sapiens) (UniProt Q9NR48); test: Binding affinity to human His6-tagged ASH1L (E2433 to E2564 residues) expressed in Escherichia coli BL21(DE3) cells at 200 uM incubated for 30 mins by SYPRO orange staining based fluorescence thermal shift assay; how it was run: as §1
[6] = Antiproliferative activity against human HL60 cells after 72 hrs by CCK8 assay; type: functional, cell-based, HL-60; details: Homo sapiens, HL-60, 72 h; read-out: IC50
HT-29 = test: Antiproliferative activity against human HT-29 cells after 72 hrs by CCK8 assay; type: functional, cell-based; details: Homo sapiens, HT-29, 72 h; read-out: IC50
[7] = target: T2, Bromodomain-containing protein 4 (Homo sapiens, UniProt O60885); test: Binding affinity to human His6-tagged BRD4 bromodomain 1 (N44 to E168 residues) expressed in Escherichia coli BL21(DE3) cells by isothermal titration calorimetry
[8] = target: Bromodomain adjacent to zinc finger domain protein 2B (Homo sapiens) (UniProt Q9UIF8); test: Binding affinity to human His6-tagged BAZ2B (S1858 to S1972 residues) expressed in Escherichia coli BL21(DE3) cells at 200 uM incubated for 30 mins by SYPRO orange staining based fluorescence thermal shift assay; how it was run: as §1
[9] = target: Bromodomain testis-specific protein (Homo sapiens) (UniProt Q58F21); test: Binding affinity to human His6-tagged BRDT bromodomain 1 (N21 to E137 residues) expressed in Escherichia coli BL21(DE3) cells at 200 uM incubated for 30 mins by SYPRO orange staining based fluorescence thermal shift assay; how it was run: as §1
[10] = target: Bromodomain-containing protein 3 (Homo sapiens) (UniProt Q15059); test: Binding affinity to human His6-tagged BRD3 bromodomain 1 (P24 to E144 residues) expressed in Escherichia coli BL21(DE3) cells at 200 uM incubated for 30 mins by SYPRO orange staining based fluorescence thermal shift assay; how it was run: as §1
[11] = target: T2, Bromodomain-containing protein 4
[12] = target: T2, Bromodomain-containing protein 4; test: Inhibition of human His6-tagged BRD4 bromodomain 1 (N44 to E168 residues) expressed in Escherichia coli BL21(DE3) cells using biotin-H4KAc4 as substrate incubated for 2 hrs by alphascreen assay
[13] = target: Histone acetyltransferase KAT2B (Homo sapiens) (UniProt Q92831); test: Binding affinity to human His6-tagged PCAF (G715 to D831 residues) expressed in Escherichia coli BL21(DE3) cells at 200 uM incubated for 30 mins by SYPRO orange staining based fluorescence thermal shift assay; how it was run: as §1
[14] = target: T3, Bromodomain-containing protein 1 (Homo sapiens) (UniProt O95696); test: Binding affinity to human His6-tagged BRD1 (E556 to A688 residues) expressed in Escherichia coli BL21(DE3) cells at 200 uM incubated for 30 mins by SYPRO orange staining based fluorescence thermal shift assay; how it was run: as §1
T3 sequence (whole entry): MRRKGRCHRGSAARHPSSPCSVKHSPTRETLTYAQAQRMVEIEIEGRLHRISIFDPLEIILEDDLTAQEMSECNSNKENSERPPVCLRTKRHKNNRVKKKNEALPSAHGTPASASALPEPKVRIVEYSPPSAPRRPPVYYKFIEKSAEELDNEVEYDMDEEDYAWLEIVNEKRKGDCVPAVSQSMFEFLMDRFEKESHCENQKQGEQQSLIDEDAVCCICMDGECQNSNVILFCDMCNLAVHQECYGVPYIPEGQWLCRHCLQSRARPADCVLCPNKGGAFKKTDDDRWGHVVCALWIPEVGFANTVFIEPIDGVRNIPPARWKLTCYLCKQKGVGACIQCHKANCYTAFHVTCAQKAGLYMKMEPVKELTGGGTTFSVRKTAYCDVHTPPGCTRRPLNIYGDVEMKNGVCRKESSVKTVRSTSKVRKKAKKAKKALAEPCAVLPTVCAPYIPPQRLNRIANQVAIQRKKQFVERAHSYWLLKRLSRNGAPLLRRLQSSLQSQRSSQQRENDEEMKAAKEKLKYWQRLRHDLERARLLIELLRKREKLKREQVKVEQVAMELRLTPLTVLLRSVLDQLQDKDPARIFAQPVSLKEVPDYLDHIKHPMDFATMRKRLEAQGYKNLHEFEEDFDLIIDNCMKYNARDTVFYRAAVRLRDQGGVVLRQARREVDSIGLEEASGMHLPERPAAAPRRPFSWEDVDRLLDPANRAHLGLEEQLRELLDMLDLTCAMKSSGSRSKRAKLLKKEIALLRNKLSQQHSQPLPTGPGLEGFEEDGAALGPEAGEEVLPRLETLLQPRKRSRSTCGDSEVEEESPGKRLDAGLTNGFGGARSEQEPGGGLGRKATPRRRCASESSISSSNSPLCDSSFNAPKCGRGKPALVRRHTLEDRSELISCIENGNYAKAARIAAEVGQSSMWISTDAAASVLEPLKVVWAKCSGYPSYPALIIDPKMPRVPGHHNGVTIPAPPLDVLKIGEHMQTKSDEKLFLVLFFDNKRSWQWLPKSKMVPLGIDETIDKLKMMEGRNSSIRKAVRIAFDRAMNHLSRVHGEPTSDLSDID

[15] = target: Transcription initiation factor TFIID subunit 1 (Homo sapiens) (UniProt P21675); test: Binding affinity to human His6-tagged TAF1 bromodomain 1 (R1377 to D1503 residues) expressed in Escherichia coli BL21(DE3) cells at 200 uM incubated for 30 mins by SYPRO orange staining based fluorescence thermal shift assay; how it was run: as §1
Chain of Transcription initiation factor TFIID subunit 1 (Homo sapiens) (P21675 whole entry, the tested form may be a part): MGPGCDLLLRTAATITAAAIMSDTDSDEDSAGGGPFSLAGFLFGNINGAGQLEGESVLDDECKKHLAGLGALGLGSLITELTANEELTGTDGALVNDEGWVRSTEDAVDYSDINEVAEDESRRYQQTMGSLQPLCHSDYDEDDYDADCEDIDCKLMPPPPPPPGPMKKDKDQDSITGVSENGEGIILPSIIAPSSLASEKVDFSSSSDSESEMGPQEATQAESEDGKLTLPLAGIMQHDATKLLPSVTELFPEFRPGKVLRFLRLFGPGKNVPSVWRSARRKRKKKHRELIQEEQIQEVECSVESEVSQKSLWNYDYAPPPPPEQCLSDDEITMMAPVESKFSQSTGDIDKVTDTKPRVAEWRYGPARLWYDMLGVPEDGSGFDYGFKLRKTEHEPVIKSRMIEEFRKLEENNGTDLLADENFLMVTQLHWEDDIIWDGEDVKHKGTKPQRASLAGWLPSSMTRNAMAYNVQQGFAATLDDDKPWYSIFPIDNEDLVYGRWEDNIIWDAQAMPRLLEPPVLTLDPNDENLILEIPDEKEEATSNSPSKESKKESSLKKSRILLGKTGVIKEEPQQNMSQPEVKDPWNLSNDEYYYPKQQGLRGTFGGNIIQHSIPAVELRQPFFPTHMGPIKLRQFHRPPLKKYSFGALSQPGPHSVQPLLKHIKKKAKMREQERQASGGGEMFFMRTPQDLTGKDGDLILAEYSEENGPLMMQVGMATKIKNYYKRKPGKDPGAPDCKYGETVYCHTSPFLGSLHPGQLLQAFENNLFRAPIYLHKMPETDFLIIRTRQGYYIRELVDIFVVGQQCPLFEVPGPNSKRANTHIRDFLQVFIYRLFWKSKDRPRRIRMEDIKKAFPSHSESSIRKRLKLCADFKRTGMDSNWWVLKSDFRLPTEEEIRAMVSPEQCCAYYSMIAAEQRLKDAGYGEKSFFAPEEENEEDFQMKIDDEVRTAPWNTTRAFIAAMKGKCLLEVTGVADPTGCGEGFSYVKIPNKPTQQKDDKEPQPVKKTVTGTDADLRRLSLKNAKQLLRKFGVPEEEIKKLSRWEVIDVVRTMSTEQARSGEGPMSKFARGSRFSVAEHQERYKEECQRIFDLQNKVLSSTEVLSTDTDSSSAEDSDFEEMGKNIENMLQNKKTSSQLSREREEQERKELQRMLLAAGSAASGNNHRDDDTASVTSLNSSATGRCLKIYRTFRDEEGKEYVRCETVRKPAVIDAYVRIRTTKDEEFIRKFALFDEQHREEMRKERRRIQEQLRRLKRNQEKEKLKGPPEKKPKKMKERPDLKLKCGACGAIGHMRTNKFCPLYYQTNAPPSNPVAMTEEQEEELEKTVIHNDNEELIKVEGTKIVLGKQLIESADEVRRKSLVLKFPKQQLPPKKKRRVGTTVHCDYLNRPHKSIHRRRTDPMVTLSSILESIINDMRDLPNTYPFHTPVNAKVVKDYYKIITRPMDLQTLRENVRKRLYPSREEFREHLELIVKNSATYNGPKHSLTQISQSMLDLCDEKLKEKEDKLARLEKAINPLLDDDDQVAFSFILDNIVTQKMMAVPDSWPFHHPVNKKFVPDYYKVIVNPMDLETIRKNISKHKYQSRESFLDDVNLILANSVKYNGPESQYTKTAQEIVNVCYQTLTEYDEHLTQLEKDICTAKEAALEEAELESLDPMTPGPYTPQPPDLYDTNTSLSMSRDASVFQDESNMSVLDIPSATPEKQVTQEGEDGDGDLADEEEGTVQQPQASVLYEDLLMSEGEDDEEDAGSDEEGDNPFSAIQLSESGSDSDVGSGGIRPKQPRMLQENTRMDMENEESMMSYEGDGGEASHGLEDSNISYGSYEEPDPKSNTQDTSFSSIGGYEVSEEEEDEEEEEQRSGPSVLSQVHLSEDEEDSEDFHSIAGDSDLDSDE

[16] = target: CREB-binding protein (Homo sapiens) (UniProt Q92793); test: Binding affinity to human His6-tagged CREBBP (R1081 to G1197 residues) expressed in Escherichia coli BL21(DE3) cells at 200 uM incubated for 30 mins by SYPRO orange staining based fluorescence thermal shift assay; how it was run: as §1
Chain of CREB-binding protein (Homo sapiens) (Q92793 2-2442 limits assumed): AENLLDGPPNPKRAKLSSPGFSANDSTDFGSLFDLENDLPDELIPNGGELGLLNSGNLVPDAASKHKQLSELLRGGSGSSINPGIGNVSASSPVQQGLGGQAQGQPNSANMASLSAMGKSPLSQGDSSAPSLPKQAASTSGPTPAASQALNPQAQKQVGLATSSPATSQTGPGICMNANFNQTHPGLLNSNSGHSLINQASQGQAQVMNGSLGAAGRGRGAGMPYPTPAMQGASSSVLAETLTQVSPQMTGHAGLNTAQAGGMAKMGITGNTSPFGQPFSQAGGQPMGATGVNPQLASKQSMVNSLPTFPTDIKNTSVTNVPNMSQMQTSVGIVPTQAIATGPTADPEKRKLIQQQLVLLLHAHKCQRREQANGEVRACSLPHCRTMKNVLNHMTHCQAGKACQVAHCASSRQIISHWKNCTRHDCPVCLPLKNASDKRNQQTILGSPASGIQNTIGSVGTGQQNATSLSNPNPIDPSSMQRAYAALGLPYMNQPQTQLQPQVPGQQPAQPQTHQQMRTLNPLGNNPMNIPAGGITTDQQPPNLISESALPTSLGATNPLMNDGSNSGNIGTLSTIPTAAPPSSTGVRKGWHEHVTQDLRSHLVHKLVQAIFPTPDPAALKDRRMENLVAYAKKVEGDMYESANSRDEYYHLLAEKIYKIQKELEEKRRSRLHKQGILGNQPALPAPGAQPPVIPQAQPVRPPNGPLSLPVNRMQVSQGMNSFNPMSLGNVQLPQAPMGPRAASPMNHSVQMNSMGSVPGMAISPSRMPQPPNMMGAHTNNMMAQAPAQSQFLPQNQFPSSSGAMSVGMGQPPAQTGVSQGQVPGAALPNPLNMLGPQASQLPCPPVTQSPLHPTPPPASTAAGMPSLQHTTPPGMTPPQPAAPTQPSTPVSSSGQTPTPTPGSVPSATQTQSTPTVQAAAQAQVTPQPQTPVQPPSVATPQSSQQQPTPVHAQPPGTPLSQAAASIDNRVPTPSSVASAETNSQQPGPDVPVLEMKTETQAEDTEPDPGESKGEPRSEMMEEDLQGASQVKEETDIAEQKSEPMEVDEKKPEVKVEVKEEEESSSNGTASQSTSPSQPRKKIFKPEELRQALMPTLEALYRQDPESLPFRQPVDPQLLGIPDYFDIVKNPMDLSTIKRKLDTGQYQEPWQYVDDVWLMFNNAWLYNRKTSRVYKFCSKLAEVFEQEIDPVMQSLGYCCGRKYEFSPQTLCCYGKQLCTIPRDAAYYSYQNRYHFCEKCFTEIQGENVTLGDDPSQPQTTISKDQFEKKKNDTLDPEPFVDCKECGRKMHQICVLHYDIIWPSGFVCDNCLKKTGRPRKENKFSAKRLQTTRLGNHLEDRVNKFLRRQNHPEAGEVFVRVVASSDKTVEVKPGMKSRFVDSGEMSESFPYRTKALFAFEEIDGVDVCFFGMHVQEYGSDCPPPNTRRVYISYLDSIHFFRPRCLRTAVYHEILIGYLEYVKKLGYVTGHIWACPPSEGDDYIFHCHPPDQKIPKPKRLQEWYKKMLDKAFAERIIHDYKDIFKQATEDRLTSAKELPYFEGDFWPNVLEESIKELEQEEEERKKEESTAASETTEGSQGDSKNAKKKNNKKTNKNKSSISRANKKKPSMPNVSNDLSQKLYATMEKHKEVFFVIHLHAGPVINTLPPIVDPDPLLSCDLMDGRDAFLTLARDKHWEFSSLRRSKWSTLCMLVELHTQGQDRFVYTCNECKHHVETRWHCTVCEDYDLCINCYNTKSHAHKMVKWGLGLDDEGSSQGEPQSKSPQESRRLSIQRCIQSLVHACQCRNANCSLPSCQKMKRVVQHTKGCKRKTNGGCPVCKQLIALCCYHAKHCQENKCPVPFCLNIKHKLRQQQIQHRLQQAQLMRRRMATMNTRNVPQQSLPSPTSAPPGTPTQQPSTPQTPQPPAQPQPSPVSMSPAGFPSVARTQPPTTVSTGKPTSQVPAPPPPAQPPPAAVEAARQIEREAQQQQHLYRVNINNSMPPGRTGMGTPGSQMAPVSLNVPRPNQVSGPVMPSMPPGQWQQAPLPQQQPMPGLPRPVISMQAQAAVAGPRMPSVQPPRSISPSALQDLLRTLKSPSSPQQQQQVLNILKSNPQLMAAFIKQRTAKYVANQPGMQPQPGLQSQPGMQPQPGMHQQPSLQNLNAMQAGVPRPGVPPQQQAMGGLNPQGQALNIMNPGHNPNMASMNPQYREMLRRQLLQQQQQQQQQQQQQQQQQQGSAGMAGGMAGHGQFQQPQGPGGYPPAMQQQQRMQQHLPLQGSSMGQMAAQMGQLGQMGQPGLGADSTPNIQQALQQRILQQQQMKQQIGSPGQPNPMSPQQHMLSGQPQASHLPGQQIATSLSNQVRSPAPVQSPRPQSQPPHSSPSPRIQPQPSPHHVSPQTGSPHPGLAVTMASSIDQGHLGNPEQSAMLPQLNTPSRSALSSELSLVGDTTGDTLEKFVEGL

[17] = Apparent permeability from basolateral to apical side in human Caco2 cells at 10 uM incubated for 1 hr by HPLC-MS/MS analysis; type: ADME, cell-based; details: Caco-2
[18] = Apparent permeability from basolateral to apical side in human Caco2 cells assessed as drug recovery at 10 uM incubated for 1 hr by HPLC-MS/MS analysis; type: ADME, cell-based; details: Caco-2, read-out: Drug recovery
[19] = Apparent permeability from apical to basolateral side in human Caco2 cells assessed as drug recovery at 10 uM incubated for 1 hr by HPLC-MS/MS analysis; type: ADME, cell-based; details: Caco-2, read-out: Drug recovery
[20] = Apparent permeability from apical to basolateral side in human Caco2 cells at 10 uM incubated for 1 hr by HPLC-MS/MS analysis; type: ADME, cell-based; details: Caco-2
MV4-11 [21] = test: Growth inhibition of human MV4-11 cells at 10 uM after 72 hrs by CCK8 assay; type: functional; details: MV4-11, 72 h, read-out: GI

Row | ΔTm [1] [°C] | IC50 (MV4-11 [2]) [nM] | ΔTm [3] [°C] | ΔTm [4] [°C] | ΔTm [5] [°C] | IC50 (HT-29) [nM] | Kd [7] [nM] | ΔTm [8] [°C] | ΔTm [9] [°C] | ΔTm [10] [°C] | ΔTm [11] [°C] | IC50 [12] [nM] | ΔTm [13] [°C] | ΔTm [14] [°C] | ΔTm [15] [°C] | ΔTm [16] [°C] | Compound | IC50 [6] [nM] | also measured
1 | 4.7 | 2850 | 2.8 | 5.8 | -0.4 | 8100 | 255 | 0 | 5 | 7.8 | 10.1 | 210 | 2.3 | -0.3 | -0.6 | 3.3 | CCN1C(=O)c2cccc3c(NS(=O)(=O)C4CCCCC4)ccc1c23 | 3860 | 
2 | 1.1 | 1320 | 0.8 | 4.7 | -0.5 | 14600 | 224 | 0.5 | 2.4 | 6.5 | 9 |  | -0.4 | 1.3 | 0.3 | 0.6 | CCCNS(=O)(=O)c1ccc2c3c(cccc13)C(=O)N2CC | 2950 | 

The next lines start with the compound.

Row | Compound | ΔTm [1] [°C] | IC50 (MV4-11 [2]) [nM] | ΔTm [3] [°C] | ΔTm [4] [°C] | ΔTm [5] [°C] | IC50 (HT-29) [nM] | Kd [7] [nM] | ΔTm [8] [°C] | ΔTm [9] [°C] | ΔTm [10] [°C] | ΔTm [11] [°C] | IC50 [12] [nM] | ΔTm [13] [°C] | ΔTm [14] [°C] | ΔTm [15] [°C] | ΔTm [16] [°C] | IC50 [6] [nM] | also measured
3 | C[C@H]1O[C@@H](O[C@H]2[C@@H](O)C[C@H](O[C@H]3[C@@H](O)C[C@H](O[C@H]4CC[C@@]5(C)[C@H](CC[C@@H]6[C@@H]5C[C@@H](O)[C@]5(C)[C@@H](C7=CC(=O)OC7)CC[C@]65O)C4)O[C@@H]3C)O[C@@H]2C)C[C@H](O)[C@@H]1O [DIGOXIN] |  |  |  |  |  |  |  |  |  |  |  |  |  |  |  |  |  | Papp B→A at 1 h, 10 µM [17]: 17.7 ×10⁻⁶ cm/s; recovery at 1 h, 10 µM [18]: 111%; recovery at 1 h, 10 µM [19]: 107%; Papp A→B at 1 h, 10 µM [20]: 1.6 ×10⁻⁶ cm/s
4 | CCN1C(=O)c2cccc3c(NS(=O)(=O)c4cc(Cl)ccc4OC)ccc1c23 | 1.2 | 2840 | 2.4 | 5.9 | -0.9 | 8200 | 180 | 0.6 | 5.5 | 7.3 | 8.5 | 470 | 0 | 0.1 | -0.1 | 0 | 3000 | 
5 | CCN1C(=O)c2cccc3c(NS(=O)(=O)c4ccc(F)cc4F)ccc1c23 | 4.5 | 4190 | 3 | 5.5 | 2.9 |  | 275 | -5.7 | 6.6 | 7.8 | 9.5 | 120 | 3.6 | 1.6 | -1 | 2 |  | inhibition of growth at 10 µM (MV4-11 [21]): 25%
